# Measured values as given in ChEMBL document CHEMBL3864121, “Development of ebsulfur analogues as potent antibacterials against methicillin-resistant Staphylococcus aureus” (Bioorg Med Chem, 2016).
# Legend:
# Type in all cases: functional
# Staphylococcus aureus [1] = test: Antibacterial activity against methicillin-resistant Staphylococcus aureus C16 measured after overnight incubation by broth double-dilution method
# Procedure, shortened: (§1)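 MIC by broth double-dilution in liquid Mueller-Hinton medium. Values are reported in µg/mL.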
# Staphylococcus aureus [2] = test: Antibacterial activity against methicillin-resistant Staphylococcus aureus USA300 measured after overnight incubation by broth double-dilution method; procedure, shortened: as §1
# Staphylococcus aureus [3] = test: Antibacterial activity against methicillin-resistant Staphylococcus aureus USA600 measured after overnight incubation by broth double-dilution method; procedure, shortened: as §1
# Staphylococcus aureus [4] = test: Antibacterial activity against methicillin-sensitive Staphylococcus aureus ATCC 29213 measured after overnight incubation by broth double-dilution method; procedure, shortened: as §1
# Staphylococcus aureus [5] = test: Antibacterial activity against methicillin-resistant Staphylococcus aureus 2 measured after overnight incubation by broth double-dilution method; procedure, shortened: as §1
# Staphylococcus aureus [6] = test: Antibacterial activity against methicillin-resistant Staphylococcus aureus NRS51 measured after overnight incubation by broth double-dilution method; procedure, shortened: as §1
# Staphylococcus aureus [7] = test: Antibacterial activity against methicillin-resistant Staphylococcus aureus 1 measured after overnight incubation by broth double-dilution method; procedure, shortened: as §1
# Staphylococcus aureus [8] = test: Antibacterial activity against methicillin-resistant Staphylococcus aureus ATCC 33591 measured after overnight incubation by broth double-dilution method; procedure, shortened: as §1
# Enterococcus faecalis [9] = test: Antibacterial activity against Enterococcus faecalis ATCC 29212 measured after overnight incubation by broth double-dilution method
# Procedure, shortened: (§2)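 MIC by broth double-dilution in Mueller-Hinton medium. Re-testing at the time-kill inoculum used 1×10^6 CFU/mL.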
# [10] = test system: Staphylococcus epidermidis; test: Antibacterial activity against Staphylococcus epidermidis ATCC 35984 measured after overnight incubation by broth double-dilution method; details: RP62A; procedure, shortened: as §2
# Staphylococcus aureus [11] = test: Antibacterial activity against methicillin-resistant Staphylococcus aureus C14 measured after overnight incubation by broth double-dilution method; procedure, shortened: as §1
# Enterococcus faecalis [12] = test: Antibacterial activity against Enterococcus faecalis ATCC 49533 measured after overnight incubation by broth double-dilution method; procedure, shortened: as §2
# Staphylococcus aureus [13] = test: Antibacterial activity against methicillin-resistant Staphylococcus aureus USA100 measured after overnight incubation by broth double-dilution method; procedure, shortened: as §1
# Staphylococcus aureus [14] = test: Antibacterial activity against methicillin-resistant Staphylococcus aureus C7 measured after overnight incubation by broth double-dilution method; procedure, shortened: as §1
# Staphylococcus aureus [15] = test: Antibacterial activity against methicillin-resistant Staphylococcus aureus S17 measured after overnight incubation by broth double-dilution method; procedure, shortened: as §1
# Enterococcus = test: Antibacterial activity against Vancomycin-resistant Enterococcus measured after overnight incubation by broth double-dilution method; procedure, shortened: as §1
# Staphylococcus aureus [16] = test: Antibacterial activity against methicillin-resistant Staphylococcus aureus USA200 measured after overnight incubation by broth double-dilution method; procedure, shortened: as §1
# Enterococcus faecium = test: Antibacterial activity against Enterococcus faecium BM4105-RF measured after overnight incubation by broth double-dilution method; procedure, shortened: as §1
# Staphylococcus aureus [17] = test: Antibacterial activity against methicillin-resistant Staphylococcus aureus C19 measured after overnight incubation by broth double-dilution method; procedure, shortened: as §1
# [18] = test system: Mycolicibacterium smegmatis; test: Antibacterial activity against Mycobacterium smegmatis MC2-155 measured after overnight incubation by broth double-dilution method; details: str. MC2 155; procedure, shortened: as §1
# Staphylococcus aureus [19] = test: Antibacterial activity against methicillin-resistant Staphylococcus aureus C2 measured after overnight incubation by broth double-dilution method; procedure, shortened: as §1
# Staphylococcus aureus [20] = test: Antibacterial activity against methicillin-resistant Staphylococcus aureus G6 measured after overnight incubation by broth double-dilution method; procedure, shortened: as §1
# Staphylococcus aureus [21] = test: Antibacterial activity against methicillin-resistant Staphylococcus aureus G1 measured after overnight incubation by broth double-dilution method; procedure, shortened: as §1
# Staphylococcus aureus [22] = test: Antibacterial activity against methicillin-sensitive Staphylococcus aureus ATCC 6538 measured after overnight incubation by broth double-dilution method; procedure, shortened: as §1
# Staphylococcus aureus [23] = test: Antibacterial activity against methicillin-resistant Staphylococcus aureus S22 measured after overnight incubation by broth double-dilution method; procedure, shortened: as §1
# Staphylococcus aureus [24] = test: Antibacterial activity against methicillin-sensitive Staphylococcus aureus ATCC 25923 measured after overnight incubation by broth double-dilution method; procedure, shortened: as §1
# Staphylococcus aureus [25] = test: Antibacterial activity against methicillin-resistant Staphylococcus aureus G12 measured after overnight incubation by broth double-dilution method; procedure, shortened: as §1
# Staphylococcus aureus [26] = test: Antibacterial activity against methicillin-resistant Staphylococcus aureus S14 measured after overnight incubation by broth double-dilution method; procedure, shortened: as §1
# Listeria monocytogenes = test: Antibacterial activity against Listeria monocytogenes ATCC 19115 measured after overnight incubation by broth double-dilution method; procedure, shortened: as §2
# Staphylococcus aureus [27] = test: Antibacterial activity against methicillin-resistant Staphylococcus aureus NRS77 measured after overnight incubation by broth double-dilution method; procedure, shortened: as §1
# Staphylococcus aureus [28] = test: Antibacterial activity against methicillin-resistant Staphylococcus aureus C1 measured after overnight incubation by broth double-dilution method; procedure, shortened: as §1
# Staphylococcus aureus [29] = test: Antibacterial activity against methicillin-resistant Staphylococcus aureus NRS4 measured after overnight incubation by broth double-dilution method; procedure, shortened: as §1
# Staphylococcus aureus [30] = test: Antibacterial activity against methicillin-resistant Staphylococcus aureus BRS3 measured after overnight incubation by broth double-dilution method; procedure, shortened: as §1
# Staphylococcus aureus [31] = test: Antibacterial activity against methicillin-resistant Staphylococcus aureus G14 measured after overnight incubation by broth double-dilution method; procedure, shortened: as §1
# Staphylococcus aureus [32] = test: Antibacterial activity against methicillin-resistant Staphylococcus aureus S24 measured after overnight incubation by broth double-dilution method; procedure, shortened: as §1
SMILES,MIC (Staphylococcus aureus [1]) [µg/mL],MIC (Staphylococcus aureus [2]) [µg/mL],MIC (Staphylococcus aureus [3]) [µg/mL],MIC (Staphylococcus aureus [4]) [µg/mL],MIC (Staphylococcus aureus [5]) [µg/mL],MIC (Staphylococcus aureus [6]) [µg/mL],MIC (Staphylococcus aureus [7]) [µg/mL],MIC (Staphylococcus aureus [8]) [µg/mL],MIC (Enterococcus faecalis [9]) [µg/mL],MIC [10] [µg/mL],MIC (Staphylococcus aureus [11]) [µg/mL],MIC (Enterococcus faecalis [12]) [µg/mL],MIC (Staphylococcus aureus [13]) [µg/mL],MIC (Staphylococcus aureus [14]) [µg/mL],MIC (Staphylococcus aureus [15]) [µg/mL],MIC (Enterococcus) [µg/mL],MIC (Staphylococcus aureus [16]) [µg/mL],MIC (Enterococcus faecium) [µg/mL],MIC (Staphylococcus aureus [17]) [µg/mL],MIC [18] [µg/mL],other results
O=c1c2ccccc2[s+]([O-])n1C1CCCCCCC1 (stereo not given),> 125,> 125,> 125,> 125,> 125,> 125,> 125,> 125,> 125,> 125,> 125,> 125,> 125,> 125,> 125,> 125,> 125,> 125,> 125,> 125,MIC (Staphylococcus aureus [19]): > 125 µg/mL; MIC (Staphylococcus aureus [20]): > 125 µg/mL; MIC (Staphylococcus aureus [21]): > 125 µg/mL; MIC (Staphylococcus aureus [22]): > 125 µg/mL; MIC (Staphylococcus aureus [23]): > 125 µg/mL; MIC (Staphylococcus aureus [24]): > 125 µg/mL; MIC (Staphylococcus aureus [25]): > 125 µg/mL; MIC (Staphylococcus aureus [26]): > 125 µg/mL; MIC (Listeria monocytogenes): > 125 µg/mL; MIC (Staphylococcus aureus [27]): > 125 µg/mL; MIC (Staphylococcus aureus [28]): > 125 µg/mL; MIC (Staphylococcus aureus [29]): > 125 µg/mL; MIC (Staphylococcus aureus [30]): > 125 µg/mL; MIC (Staphylococcus aureus [31]): > 125 µg/mL; MIC (Staphylococcus aureus [32]): 125 µg/mL
O=c1c2ccccc2sn1CCCc1ccccc1,3.9,2,3.9,2,2,2,0.5,1,15.6,2,3.9,> 125,2,2,2,0.5,3.9,15.6,2,3.9,MIC (Staphylococcus aureus [19]): 2 µg/mL; MIC (Staphylococcus aureus [20]): 2 µg/mL; MIC (Staphylococcus aureus [21]): 0.5 µg/mL; MIC (Staphylococcus aureus [22]): 3.9 µg/mL; MIC (Staphylococcus aureus [23]): 3.9 µg/mL; MIC (Staphylococcus aureus [24]): 2 µg/mL; MIC (Staphylococcus aureus [25]): 2 µg/mL; MIC (Staphylococcus aureus [26]): ≤ 0.25 µg/mL; MIC (Listeria monocytogenes): 2 µg/mL; MIC (Staphylococcus aureus [27]): 2 µg/mL; MIC (Staphylococcus aureus [28]): 2 µg/mL; MIC (Staphylococcus aureus [29]): 2 µg/mL; MIC (Staphylococcus aureus [30]): 3.9 µg/mL; MIC (Staphylococcus aureus [31]): 2 µg/mL; MIC (Staphylococcus aureus [32]): 2 µg/mL
CC(C)CCn1sc2ccccc2c1=O,7.8,7.8,7.8,3.9,7.8,7.8,3.9,> 125,7.8,3.9,3.9,15.6,7.8,3.9,3.9,2,7.8,7.8,3.9,3.9,MIC (Staphylococcus aureus [19]): 3.9 µg/mL; MIC (Staphylococcus aureus [20]): 3.9 µg/mL; MIC (Staphylococcus aureus [21]): 2 µg/mL; MIC (Staphylococcus aureus [22]): 3.9 µg/mL; MIC (Staphylococcus aureus [23]): 7.8 µg/mL; MIC (Staphylococcus aureus [24]): > 125 µg/mL; MIC (Staphylococcus aureus [25]): 3.9 µg/mL; MIC (Staphylococcus aureus [26]): 1 µg/mL; MIC (Listeria monocytogenes): > 125 µg/mL; MIC (Staphylococcus aureus [27]): 3.9 µg/mL; MIC (Staphylococcus aureus [28]): 3.9 µg/mL; MIC (Staphylococcus aureus [29]): 3.9 µg/mL; MIC (Staphylococcus aureus [30]): 3.9 µg/mL; MIC (Staphylococcus aureus [31]): 7.8 µg/mL; MIC (Staphylococcus aureus [32]): 3.9 µg/mL
O=c1c2ccccc2sn1C1CCCCCC1,3.9,15.6,7.8,3.9,3.9,3.9,2,1,> 125,2,2,> 125,3.9,3.9,1,2,7.8,7.8,1,7.8,MIC (Staphylococcus aureus [19]): 2 µg/mL; MIC (Staphylococcus aureus [20]): 2 µg/mL; MIC (Staphylococcus aureus [21]): 0.5 µg/mL; MIC (Staphylococcus aureus [22]): 7.8 µg/mL; MIC (Staphylococcus aureus [23]): 3.9 µg/mL; MIC (Staphylococcus aureus [24]): 3.9 µg/mL; MIC (Staphylococcus aureus [25]): 2 µg/mL; MIC (Staphylococcus aureus [26]): 0.5 µg/mL; MIC (Listeria monocytogenes): 3.9 µg/mL; MIC (Staphylococcus aureus [27]): 2 µg/mL; MIC (Staphylococcus aureus [28]): 2 µg/mL; MIC (Staphylococcus aureus [29]): 2 µg/mL; MIC (Staphylococcus aureus [30]): 2 µg/mL; MIC (Staphylococcus aureus [31]): 3.9 µg/mL; MIC (Staphylococcus aureus [32]): 3.9 µg/mL
